# In PMC7938327 (Journal of medicinal chemistry, 2017):
# Entries after “also recorded” stand apart in the source; their conditions may differ.
# Tests used:
# [1] = molecular target: T1, human recombinant ATX (Homo sapiens, UniProt Q13822); test: ATX lysophospholipase D activity, FS-3 hydrolysis; format: biochemical; conditions: for mechanism: FS-3 0 to 10 μM, inhibitor 0, 0.5 × IC50 or 2 × IC50, best global fit
# [2] = molecular target: T1, human recombinant ATX; test: ATX nucleotide pyrophosphatase activity, pNP-TMP hydrolysis; format: biochemical; conditions: 1 mM pNP-TMP, 4 nM ATX, compound 0 to 1 μM
# In short: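 Human recombinant FLAG-tagged ATX was expressed in Sf9 insect cells and purified on anti-FLAG resin. Absorbance at 405 nm was read every 2 min for 1 h.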
# [3] = molecular target: LPA1 (Homo sapiens, UniProt Q92633); test: LPA-mediated Ca2+ mobilization, LPA1 RH7777 cells; format: cell-based; conditions: for antagonist activity at LPA1 (in words): LPA1-elicited Ca2+ responses
# In short: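 Rat hepatoma RH7777 cells stably expressing LPA1 were seeded at 5 × 10^4 per well on poly-L-lysine, left overnight, then serum-deprived 4 h in HEPES-Krebs buffer pH 7.4. Cells were loaded 30 min with 4.5 μg/mL Fura-2AM plus 0.45% Pluronic F-127. […] The 340/510 and 380/510 nm ratio was read every 3.42 s for 70 s, normalized to LPA Emax, and fitted by variable-slope regression for IC50.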
# [4] = molecular target: T2, purified recombinant ENPP6 (Homo sapiens, UniProt Q6UWR7); test: ENPP6 inhibition, pNPPC hydrolysis; format: biochemical; conditions: 10 μM pNPPC, 10 nM ENPP6, compound 0 to 10 μM; data not shown
# T2 sequence (Q6UWR7 23-440): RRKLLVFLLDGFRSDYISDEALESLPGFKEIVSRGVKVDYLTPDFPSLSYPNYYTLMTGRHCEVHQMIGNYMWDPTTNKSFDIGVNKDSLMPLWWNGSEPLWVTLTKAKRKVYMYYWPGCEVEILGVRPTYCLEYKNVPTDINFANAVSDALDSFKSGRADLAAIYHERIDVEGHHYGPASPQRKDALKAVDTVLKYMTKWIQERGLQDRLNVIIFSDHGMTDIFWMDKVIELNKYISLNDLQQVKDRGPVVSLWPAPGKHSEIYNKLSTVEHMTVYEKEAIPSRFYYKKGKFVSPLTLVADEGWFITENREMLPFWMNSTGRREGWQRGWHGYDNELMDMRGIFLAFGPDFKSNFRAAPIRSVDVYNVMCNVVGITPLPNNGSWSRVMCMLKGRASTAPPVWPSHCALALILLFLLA
# In short: (§1)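 Purified recombinant enzyme (0 or 10 nM) was incubated with 10 μM pNPPC and 0–10 μM test compound in triplicate wells. Buffers were 100 mM Tris, 500 mM NaCl, 0.05% Triton, pH 9.0 for ENPP6, and 50 mM Tris, 150 mM NaCl, 10 mM taurocholate, pH 8.5 for ENPP7. Absorbance at 405 nm was read every 2 min for 1 h.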
# [5] = molecular target: T3, purified recombinant ENPP7 (Homo sapiens, UniProt Q6UWV6); test: ENPP7 inhibition, pNPPC hydrolysis; format: biochemical; conditions: 10 μM pNPPC, 10 nM ENPP7, compound 0 to 10 μM; data not shown
# T3 sequence (Q6UWV6 22-458): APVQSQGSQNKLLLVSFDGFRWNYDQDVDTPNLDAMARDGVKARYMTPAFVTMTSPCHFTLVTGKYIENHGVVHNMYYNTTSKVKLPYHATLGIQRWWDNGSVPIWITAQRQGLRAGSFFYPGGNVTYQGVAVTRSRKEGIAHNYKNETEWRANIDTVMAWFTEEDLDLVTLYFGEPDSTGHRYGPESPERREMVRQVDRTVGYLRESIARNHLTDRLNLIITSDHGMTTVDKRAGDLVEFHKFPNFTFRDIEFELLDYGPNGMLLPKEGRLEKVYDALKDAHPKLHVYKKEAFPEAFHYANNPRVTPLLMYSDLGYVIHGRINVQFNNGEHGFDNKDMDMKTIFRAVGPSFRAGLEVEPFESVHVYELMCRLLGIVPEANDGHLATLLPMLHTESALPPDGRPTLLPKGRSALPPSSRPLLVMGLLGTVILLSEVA
# In short: as §1
# [6] = system: A2058 human melanoma cells; test: ATX-mediated in vitro invasion assay; format: cell-based; conditions: exogenous LPC and recombinant ATX; for inhibition of A2058 cell invasion, screen at 10 μM: compared with 30; for inhibition of A2058 cell invasion (in words): dose–response
# [7] = In vitro stability in 4T1 cell culture by LC-MS; format: in vitro ADME, mouse; conditions: 40 h of exposure to 4T1 cells
# [8] = system: 4T1 breast cancer cell line; test: Chemoresistance of 4T1 cells to paclitaxel; format: cell-based, mouse; conditions: for LD50 to PT with ATX inhibitor pretreatment: 24 h pretreatment with 3 μM compound, then PT 48 h
# [9] = system: 4T1-TaxR cancer stem-like cells (mammospheres); test: 4T1-TaxR mammosphere viability with paclitaxel; format: cell-based, mouse
# [10] = molecular target: LPA2 (Homo sapiens, UniProt Q9HBW0); test: LPA-mediated Ca2+ mobilization, LPA2 MEF cells; format: cell-based; conditions: read-out: LPA2 Emax
# [11] = molecular target: T4, LPA3 (Homo sapiens, UniProt Q9UBY5); test: LPA-mediated Ca2+ mobilization, LPA3 RH7777 cells; format: cell-based; conditions: RH7777, read-out: LPA3 Emax
# T4 sequence (Q9UBY5 1-353): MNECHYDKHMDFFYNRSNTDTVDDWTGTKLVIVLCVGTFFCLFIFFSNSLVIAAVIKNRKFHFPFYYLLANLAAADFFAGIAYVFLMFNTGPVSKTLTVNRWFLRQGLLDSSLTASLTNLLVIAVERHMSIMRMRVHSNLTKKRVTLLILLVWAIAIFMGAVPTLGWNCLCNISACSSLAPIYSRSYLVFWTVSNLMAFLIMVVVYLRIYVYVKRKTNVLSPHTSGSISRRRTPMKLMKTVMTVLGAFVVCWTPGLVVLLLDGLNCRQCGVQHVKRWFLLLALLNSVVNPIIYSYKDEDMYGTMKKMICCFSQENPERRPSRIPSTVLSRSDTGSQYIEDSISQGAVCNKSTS
# [12] = molecular target: LPA4 (Homo sapiens, UniProt Q99677); test: LPA-mediated Ca2+ mobilization, LPA4 CHO cells; format: cell-based; conditions: read-out: LPA4 Emax
# [13] = molecular target: LPA5 (Homo sapiens, UniProt Q9H1C0); test: LPA-mediated Ca2+ mobilization, LPA5 B103 cells; format: cell-based; conditions: LPA 18:1 alone; normalized to percentage of LPA 18:1 Emax
# Chain of LPA5 (Q9H1C0 whole entry, species assumed): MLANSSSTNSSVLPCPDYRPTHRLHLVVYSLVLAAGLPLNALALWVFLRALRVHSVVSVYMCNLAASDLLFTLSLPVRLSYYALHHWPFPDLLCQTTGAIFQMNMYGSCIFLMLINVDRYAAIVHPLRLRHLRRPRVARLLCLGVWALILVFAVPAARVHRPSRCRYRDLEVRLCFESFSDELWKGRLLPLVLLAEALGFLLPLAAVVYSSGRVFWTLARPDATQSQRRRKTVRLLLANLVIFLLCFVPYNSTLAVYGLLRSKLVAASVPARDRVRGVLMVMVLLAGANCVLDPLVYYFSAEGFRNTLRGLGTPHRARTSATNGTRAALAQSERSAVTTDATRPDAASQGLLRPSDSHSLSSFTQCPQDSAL
# Chain of LPA1 (Q92633 whole entry, species assumed): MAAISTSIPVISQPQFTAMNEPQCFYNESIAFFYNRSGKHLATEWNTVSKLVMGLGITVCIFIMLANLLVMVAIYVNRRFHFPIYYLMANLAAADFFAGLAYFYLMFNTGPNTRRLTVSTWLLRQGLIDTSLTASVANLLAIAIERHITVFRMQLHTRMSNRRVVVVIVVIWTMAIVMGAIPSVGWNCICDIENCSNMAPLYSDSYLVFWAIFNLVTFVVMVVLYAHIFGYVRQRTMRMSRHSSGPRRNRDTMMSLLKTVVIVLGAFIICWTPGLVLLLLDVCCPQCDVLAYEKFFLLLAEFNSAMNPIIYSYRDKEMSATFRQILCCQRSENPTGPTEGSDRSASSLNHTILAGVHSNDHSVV
# Chain of LPA2 (Q9HBW0 whole entry, species assumed): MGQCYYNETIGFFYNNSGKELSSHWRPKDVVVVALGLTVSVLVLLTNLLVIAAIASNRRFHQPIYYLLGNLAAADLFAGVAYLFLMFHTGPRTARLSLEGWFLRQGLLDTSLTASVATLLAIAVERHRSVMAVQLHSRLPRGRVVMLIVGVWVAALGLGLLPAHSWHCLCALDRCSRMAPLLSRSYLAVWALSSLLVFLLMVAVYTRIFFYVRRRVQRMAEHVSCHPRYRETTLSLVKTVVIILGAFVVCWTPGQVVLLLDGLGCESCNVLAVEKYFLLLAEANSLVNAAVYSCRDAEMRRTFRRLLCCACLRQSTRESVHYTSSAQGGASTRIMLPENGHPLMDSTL
# Chain of LPA4 (Q99677 whole entry, species assumed): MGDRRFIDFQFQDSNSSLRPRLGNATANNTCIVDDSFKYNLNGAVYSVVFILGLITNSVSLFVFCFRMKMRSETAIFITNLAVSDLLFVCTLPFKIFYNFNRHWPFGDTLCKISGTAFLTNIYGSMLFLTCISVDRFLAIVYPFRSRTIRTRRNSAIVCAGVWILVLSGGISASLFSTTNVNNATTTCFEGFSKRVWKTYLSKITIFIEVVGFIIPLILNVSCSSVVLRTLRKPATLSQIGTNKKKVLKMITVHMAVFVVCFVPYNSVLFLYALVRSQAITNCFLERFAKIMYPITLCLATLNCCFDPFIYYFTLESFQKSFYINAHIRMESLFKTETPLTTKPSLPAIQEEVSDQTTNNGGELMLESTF
Structure (SMILES),mechanism [1],pNP-TMP inhibition [2],antagonist activity at LPA1 (in words) [3],inhibitory activity for ENPP6 [4],inhibitory activity for ENPP7 [5],"inhibition of A2058 cell invasion, screen at 10 μM [6]",inhibition of A2058 cell invasion (in words) [6],in vitro stability (in words) [7],LD50 to PT with ATX inhibitor pretreatment [8] [nM],other results
"O=C(Nc1cc(F)c(F)c(F)c1)c1cc(S(=O)(=O)N2CCOCC2)c(Cl)cc1Cl [Compound 3b, 2,4-Dichloro-5-(morpholinosulfonyl)-N-(3,4,5-trifluorophenyl)-benzamide]",competitive,sparing effects on hydrolysis of the nucleotide substrate pNP-TMP and none,weak antagonist action; also recorded: exhibited antagonist activity; also recorded: effective in antagonizing LPA1-elicited Ca^2+ responses,lack inhibitory action,lack inhibitory action,as effective as 30,inhibit ATX-dependent invasion; also recorded: dose dependently decreased A2058 cell invasion,significant stability,127,"resensitization of cancer stem-like cells to PT (in words) ([9]; 4T1-TaxR cells): potently reduced in vitro chemotherapeutic resistance; also recorded: effectively resensitized; further reduction of cell viability compared to PT alone ([9]; 4T1-TaxR mammospheres, PT 100 nM, compound 5 μM, 3 days): 25–30%"
"O=C(Nc1cc(F)c(Cl)c(F)c1)c1cc(S(=O)(=O)N2CCOCC2)c(Cl)cc1Cl [Compound 3f, 2,4-Dichloro-N-(4-chloro-3,5-difluorophenyl)-5-(morpholinosulfonyl)benzamide]",competitive,none,weak antagonist action; also recorded: exhibited antagonist activity; also recorded: effective in antagonizing LPA1-elicited Ca^2+ responses,lack inhibitory action,lack inhibitory action,as effective as 30,dose dependently decreased A2058 cell invasion,significant stability,66,
"O=S(=O)(c1cc(C(=S)Nc2cc(F)c(F)c(F)c2)c(Cl)cc1Cl)N1CCOCC1 [Compound 14, 2,4-Dichloro-5-(morpholinosulfonyl)-N-(3,4,5-trifluorophenyl)-benzothioamide]",competitive,none,,,,as effective as 30,inhibit ATX-dependent invasion; also recorded: dose dependently decreased A2058 cell invasion,significant stability,,"fold IC50 improvement relative to parent compound 3 ([1]; ATX, FS-3): 3 fold; ATX inhibitory activity (in words) ([1]; FS-3 substrate): retained similar inhibitory activity as the amide analogues"
CCCCCCCC/C=C\CCCCCCCC(=O)OCC(O)COP(=O)(O)O (stereo not drawn) [LPA 18:1],,,,,,,,,,"Emax ([3]; RH7777, read-out: LPA1 Emax): 100%; Emax [10]: 100%; Emax [11]: 100%; Emax [12]: 100%; LPA5 μEmax [13]: 100.00 ± 0.00"
"CC(=O)O[C@H]1C(=O)[C@@]2(C)[C@H]([C@H](OC(=O)c3ccccc3)[C@]3(O)C[C@H](OC(=O)[C@H](O)[C@@H](NC(=O)c4ccccc4)c4ccccc4)C(C)=C1C3(C)C)[C@]1(OC(C)=O)CO[C@@H]1C[C@@H]2O [PT, paclitaxel, reference compound]",,,,,,,,,,"PT LD50 for reducing cell growth by 50%, applied alone ([8]; PT 48 h, no ATX inhibitor): 202 nM"
